PKD1 inh: blocks activity of human protein kinase D1 | Q15139 | PKD1 kinase fluorescence polarization assay | inhibition, % (no concentration beside the values) | 200,000 tested, 0.056% active | AID 797; in the data active = inhibition above about 50%
ROMK mod: modulators of human ROMK potassium channel. P48048. Tet-inducible ROMK, thallium flux fluorescence; actives lie on both sides. B-score at 10 µM. 130,000 tested, 2% active. AID 1918;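 active = signal ratio slope over the read window, or its plate-corrected B-score, at least 3 SD from the plate mean, either direction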;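 also: B-score of the F/F0 ratio slope over 7 to 12 s after thallium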
Target sequence (P48048 whole entry, looked up): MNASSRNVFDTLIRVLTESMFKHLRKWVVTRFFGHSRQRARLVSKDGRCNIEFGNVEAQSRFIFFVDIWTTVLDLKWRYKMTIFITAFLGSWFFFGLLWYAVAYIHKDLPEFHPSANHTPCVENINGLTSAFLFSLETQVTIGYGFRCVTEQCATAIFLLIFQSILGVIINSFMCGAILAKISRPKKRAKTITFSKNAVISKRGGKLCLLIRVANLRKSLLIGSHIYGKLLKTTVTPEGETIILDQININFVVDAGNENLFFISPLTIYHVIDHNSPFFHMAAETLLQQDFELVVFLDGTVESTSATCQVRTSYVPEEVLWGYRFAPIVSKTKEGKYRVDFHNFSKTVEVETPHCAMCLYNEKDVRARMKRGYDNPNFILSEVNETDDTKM
KCC2 mod: KCC2 (human) Cl- transport modulation; Q9H2X9; KCC2 cells, thallium flux FluoZin-2 fluorescence; B-score of Tl+ flux slope (higher = more flux/activation; lower = inhibition) at 10 µM; 190,000 tested, 2.2% active; AID 1456;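 active = thallium flux slope and its plate-corrected score both differing from the plate sample mean at a set confidence after two filtering rounds, in either direction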;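 also: slope of fluorescence scaled to starting intensity during 10 to 20 s after thallium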
Rad51 HR inh: Rad51 (human) homologous recombination inhibition; Q06609; hRad51 DNA strand exchange, fluorescence dequenching; inhibition, % at 10 µM; 200,000 tested, 0.085% active; AID 1385;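 active = inhibition above 40% at the single screening dose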
Target sequence (Q06609 whole entry, looked up): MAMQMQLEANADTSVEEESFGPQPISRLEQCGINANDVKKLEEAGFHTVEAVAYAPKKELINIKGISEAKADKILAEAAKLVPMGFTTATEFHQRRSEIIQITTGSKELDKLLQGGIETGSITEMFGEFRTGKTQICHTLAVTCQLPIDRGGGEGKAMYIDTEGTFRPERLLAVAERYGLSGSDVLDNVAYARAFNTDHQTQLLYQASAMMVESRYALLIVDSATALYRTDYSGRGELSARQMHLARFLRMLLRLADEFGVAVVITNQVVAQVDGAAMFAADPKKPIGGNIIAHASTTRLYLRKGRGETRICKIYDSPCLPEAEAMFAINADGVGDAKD
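System: hRad51 filaments on single-stranded DNA; reagent: Fluorescein- and BHQ1-tagged 47-mer duplex; compound dosing: one concentration, 10 µM final; timing: filaments 15 min 37 °C, then compound 30 min; measured by: fluorescein emission 520 nm, excitation 485 nm; benchmarks: per-plate controls and blanks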
PKD FP artifact: FP interference, PKD inhibitor counter-screen | 85 tested, under 10 active | inhibition, % at 10 µM | PKD1 FP assay interference counter-screen, fluorescence polarization | shares compounds with PKD1 inh; call rule not given here
KCC2 secondary: confirmation of human KCC2 transport modulators; shares compounds with KCC2 mod; HEK293-KCC2, thallium flux, FluoZin2 fluorescence; hits give high values; normalised thallium flux (F/F0 slope) at 10 µM; 3,700 tested, 15% active;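 active = thallium flux slope above the same plate's solvent-only control mean plus 3 SD; inconclusive = the two replicate wells disagree; inactive = no significant difference from solvent-only control wells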
KCC2 bumet counter: bumetanide-insensitive thallium flux in KCC2 cells with ouabain, counter-screen; AID 1714; HEK293-KCC2 + bumetanide/ouabain, thallium flux FluoZin2; hits give high values; normalized thallium flux at 10 µM; 3,700 tested, 49% active; shares compounds with KCC2 mod;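 active = thallium entry rate above the same plate's blocked-transporter control wells by more than 3 SD; inconclusive = the two repeat wells disagree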;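 also: raw slope of fluorescence over initial fluorescence between 10 and 20 s after thallium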
KCC2 sec2: KCC2 (human) modulation, second secondary assay. shares compounds with KCC2 mod. HEK293-KCC2, thallium flux FluoZin2 fluorescence; actives lie on both sides; F/F0 rise rate, 10–20 s post-thallium. normalized thallium flux at 10 µM. 3,700 tested, 23% active;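 active = thallium flux slope more than 3 SD above or below the plate's solvent-only control mean, mostly below; inconclusive = the two repeat wells disagreed; inactive = no significant shift from solvent-only controls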
HEK293 Tl flux: acts in parental HEK cells, KCC2 counter-screen; shares compounds with KCC2 mod; HEK293 parental cells, thallium flux FluoZin2, ouabain; baseline-ratio fluorescence slope, 10–20 s after thallium; thallium flux rate (normalised fluorescence) at 10 µM; 3,700 tested, 46% active; AID 1716;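 active = thallium flux rate significantly above the same plate's solvent-only control wells, beyond their mean plus 3 SD; inconclusive = the two replicate wells gave conflicting results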
KCC2 retest ouab: modulates human KCC2 on retest with ouabain; 3,700 tested, 48% active; shares compounds with KCC2 mod; raw Tl+ flux slope (below DMSO = inhibition, above = activation) at 10 µM; HEK293-KCC2, thallium flux FluoZin2 fluorescence; bidirectional: low = inhibitor, high = activator;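 active = thallium flux slope beyond 3 SD from same-plate DMSO control mean in most replicates, usually higher, sometimes lower; inconclusive = repeat tests gave conflicting results; inactive = no significant difference from controls in most replicates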;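 also: slope of initial-normalized fluorescence between seconds 10 and 20 after thallium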
HEK counter2: counter-screen for KCC2 modulators: effect in parental HEK293 cells; 3,700 tested, 33% active; shares compounds with KCC2 mod; thallium flux slope at 10 µM; AID 1718; thallium flux FluoZin-2 fluorescence slope;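 active = thallium flux slope above the same plate's solvent-control mean plus 3 SD in both duplicate wells; inconclusive = duplicate wells that disagreed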;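 also: run without ouabain in cells lacking the KCC2 cotransporter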
ROMK hit retest: confirmation of human ROMK potassium channel modulators; shares compounds with ROMK mod; ROMK thallium flux, fluorescence ratio; hits give low values; normalized thallium flux (F/F0 slope) at 10 µM; 3,000 tested, 54% active; AID 1917;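 active = Flux at 10 µM at least 3 SD below or above vehicle control mean in one or both replicates; inconclusive = no clear call, values can overlap the other calls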
Large screens that a line does not name were inactive (follow-up assays come after a bar, where shown). Only some compounds are listed: those with a hit (about 3% of all), similar ones and a draw of the others.

CC1=NNC(=O)C1CCC(=O)N/N=C/C(Br)=C/c1ccccc1 (stereo not drawn)	none (no result: ROMK mod)
Clc1cncc(Cl)c1N/N=C/c1ccncc1	PKD1 inh 91, ROMK mod 4.1 | PKD FP artifact inactive | ROMK hit retest 0.12
CCC(=O)Nc1c2c(nn1-c1ccccc1C)CSC2	PKD1 inh 81 (no result: ROMK mod) | PKD FP artifact inactive
CCOC(=O)CCNC(=O)c1ccccc1Br	none (no result: ROMK mod) | ROMK hit retest inactive
COC(=O)c1ccccc1OCC(=O)NC1CCCCC1	PKD1 inh 85 | PKD FP artifact inactive
CCOc1cccc(NC(=O)c2cccc(F)c2)c1	none
c1ccc(-c2n[nH]c3ccccc23)cc1	PKD1 inh 90, KCC2 mod -2.9 | PKD FP artifact inactive | KCC2 secondary inactive | KCC2 bumet counter inactive | KCC2 sec2 inactive | HEK293 Tl flux inactive | KCC2 retest ouab inactive | HEK counter2 inactive
COc1ccc(NC(=O)Nc2c(SC)nsc2SC)cc1	none
O=C1NCCCc2c1oc1ccc(O)cc21	PKD1 inh 100 (no result: ROMK mod) | PKD FP artifact inactive
C=CCOc1cccc(C2C(C(=O)c3ccc(C)o3)=C(O)C(=O)N2c2nccs2)c1 (stereo not drawn)	PKD1 inh 76 (no result: ROMK mod, KCC2 mod) | PKD FP artifact 54
COc1ccccc1C(=O)NC(=S)N1CCCc2ccccc21	none (no result: ROMK mod, KCC2 mod)
Cc1c(N/N=C(\C#N)C(=O)c2ccccc2)c(=O)n(-c2ccccc2)n1C	PKD1 inh 55 (no result: ROMK mod, Rad51 HR inh) | PKD FP artifact inactive
Cc1c(CCOC(=O)C23CC4(C)CC(C)(CC(C)(C4)C2)C3)sc[n+]1CC(=O)c1ccccc1	none
O=c1c(Cc2ccc(Cl)cc2Cl)c(O)ccn1CCCN1CCOCC1	none
Cc1c(N=C(N)/N=C(\N)Nc2ccc(Br)cc2)c(=O)n(-c2ccccc2)n1C	none
O=C(CN1CCCC1)Nc1c2c(nc3ccccc13)N(Cc1ccccc1)CC2	PKD1 inh 100, ROMK mod -3.1 (no result: KCC2 mod) | PKD FP artifact inactive | ROMK hit retest 0.061
O=C1CC(N2CCN(c3ccccc3Cl)CC2)C(=O)N1c1cccc(F)c1 (stereo not drawn)	PKD1 inh 109 (no result: ROMK mod) | PKD FP artifact inactive
CCOc1ccc(-c2nnc3sc(-c4c(OC)cccc4OC)nn23)cc1	none (no result: Rad51 HR inh)
CCCCN1C(=O)C(=O)N(CC(=O)Nc2cc(OCC)c(N3CCOCC3)cc2OCC)C1=O	none (no result: KCC2 mod, Rad51 HR inh)
Cc1ccc(C(=O)NNC2=Nc3cccc4cccc2c34)cc1	PKD1 inh 54 (no result: ROMK mod) | PKD FP artifact inactive
CCn1c(CSc2ncccn2)nnc1SCC(=O)N1CCc2ccccc21	PKD1 inh 99 (no result: Rad51 HR inh) | PKD FP artifact inactive
O=CN1CCN(C(=O)CN2C(=O)c3ccccc3C2=O)CC1	KCC2 mod 6.3 (no result: Rad51 HR inh) | KCC2 secondary inactive | KCC2 bumet counter inconclusive | KCC2 sec2 inactive | HEK293 Tl flux inactive | KCC2 retest ouab inactive | HEK counter2 inactive
CC(=O)c1c(C)[nH]c(-c2ccccc2)nc1=S	KCC2 mod 14 (no result: PKD1 inh, ROMK mod) | KCC2 secondary 0.017 | KCC2 bumet counter 0.022 | KCC2 sec2 inactive | HEK293 Tl flux 0.013 | KCC2 retest ouab inactive | HEK counter2 inconclusive
O=C(c1cc(-c2ccccc2)nc2ccccc12)N1CCN(c2ccccn2)CC1	PKD1 inh 93 | PKD FP artifact inactive
CCOC(=O)C1=NN(C(C)=O)C2C(=O)N(CC)C(=O)C12 (stereo not drawn)	none (no result: PKD1 inh, ROMK mod)
S=C1Cc2ccccc2N1	none (no result: PKD1 inh)
CN(C)c1nc(Oc2ccc(C(=O)OCC(=O)Nc3ccccc3)cc2)nc(N(C)C)n1	none (no result: ROMK mod) | ROMK hit retest inactive
O=C(N/N=C/c1cccnc1)c1cccs1	KCC2 mod -3.67 (no result: PKD1 inh) | KCC2 secondary inactive | KCC2 bumet counter inactive | KCC2 sec2 inactive | HEK293 Tl flux inactive | KCC2 retest ouab inactive | HEK counter2 inactive
CCOC(=O)c1ccccc1NC(=S)N1CCC(C)CC1	none
C=C(C)Cn1c(N2CCC(Cc3ccccc3)CC2)nc2c1c(=O)[nH]c(=O)n2C	KCC2 mod -3.6 (no result: ROMK mod) | KCC2 secondary inactive | KCC2 bumet counter 0.0059 | KCC2 sec2 0.024 | HEK293 Tl flux inactive | KCC2 retest ouab 0.016 | HEK counter2 inactive
Nc1nc2ccc([N+](=O)[O-])c(N)c2s1	PKD1 inh 97 (no result: ROMK mod, KCC2 mod) | PKD FP artifact inactive
O=C(CSc1nnnn1Cc1ccccc1)c1ccc(F)cc1	none (no result: PKD1 inh, ROMK mod)
Cc1ccc(N(CC(=O)Nc2cccc(C)c2)S(=O)(=O)c2cccc3nonc23)cc1	none (no result: ROMK mod, KCC2 mod)
NC(N)=NC(=O)c1nc(Cl)c(N)nc1N	PKD1 inh 80 (no result: ROMK mod) | PKD FP artifact inactive
Clc1ccc(Nc2ccc(-n3ccnc3)nn2)cc1Cl	PKD1 inh 52 (no result: ROMK mod) | PKD FP artifact inactive
Nc1nnc(SCCCC(=O)c2ccc(F)cc2)s1	PKD1 inh 65 (no result: ROMK mod) | PKD FP artifact inactive
O=C1CC(N2CCN(c3ccccc3Cl)CC2)C(=O)N1c1ccc(F)cc1 (stereo not drawn)	PKD1 inh 51 | PKD FP artifact inactive
NC(=O)C(=O)NCCCN1CCOCC1	none (no result: ROMK mod)
O=C(CSc1nc2sc3c(c2c(=O)n1-c1ccccc1)CCCC3)NCc1ccco1	none (no result: ROMK mod, Rad51 HR inh)
O=C(Cn1cnc2ccccc21)N1CCN(S(=O)(=O)c2ccccc2)CC1	none
Cc1ccc(-c2csc(NC(=O)CCNC(=O)c3ccccc3Cl)n2)cc1	KCC2 mod -3.8 | KCC2 secondary inactive | KCC2 bumet counter inactive | KCC2 sec2 inconclusive | HEK293 Tl flux inactive | KCC2 retest ouab inconclusive | HEK counter2 inactive

Assay outcomes (PubChem BioAssay)
